Results: ChEMBL document CHEMBL2412964, “Discovery of novel tetrahydro-pyrazolo [4,3-c] pyridines for the treatment of neuropathic pain: synthesis and neuropharmacology” (Eur J Med Chem, 2013)

Legend:
Rattus norvegicus [1] = assay: Antinociceptive activity in Wistar rat partial sciatic nerve ligation model assessed as reversal of spontaneous pain response at 100 mg/kg, ip after 60 mins (reference value: 2.9 +/- 0.3%); format: functional; settings: route intraperitoneal
Rattus norvegicus [2] = assay: Antinociceptive activity in Wistar rat partial sciatic nerve ligation model assessed as reversal of tactile allodynia at 100 mg/kg, ip after 120 mins relative to control; format: functional; settings: route intraperitoneal
Mus musculus [3] = species on record: Mus musculus; assay: Neurotoxicity in Swiss albino mouse assessed as minimal motor impairment after 4 hrs by rotarod test; format: toxicity, organism-based; settings: in vivo
In short: (§1)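 Mice, either sex, 20-25 g, dosed at 30, 100 and 300 mg/kg. Minimal motor impairment was scored on the rotarod at 0.5 and 4.0 h. Value reported is the minimum dose showing the effect in half or more of three mice per group.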

Rattus norvegicus [4] = assay: Antinociceptive activity in Wistar rat chronic constriction injury model assessed as reversal of spontaneous pain response at 100 mg/kg, ip after 120 mins (reference value: 4.5 +/- 0.2%); format: functional; settings: route intraperitoneal
Rattus norvegicus [5] = assay: Antinociceptive activity in Wistar rat chronic constriction injury model assessed as reversal of mechanical allodynia at 100 mg/kg, ip after 60 mins (reference value: 4.9 +/- 1.0%); format: functional; settings: route intraperitoneal
Rattus norvegicus [6] = assay: Antinociceptive activity in Wistar rat chronic constriction injury model assessed as reversal of mechanical allodynia at 100 mg/kg, ip after 120 mins (reference value: 5.3 +/- 0.5%); format: functional; settings: route intraperitoneal
Rattus norvegicus [7] = assay: Antinociceptive activity in Wistar rat partial sciatic nerve ligation model assessed as reversal of cold allodynia at 100 mg/kg, ip after 120 mins (reference value: 1.5 +/- 0.5%); format: functional; settings: route intraperitoneal
Rattus norvegicus [8] = assay: Antinociceptive activity in Wistar rat partial sciatic nerve ligation model assessed as reversal of tactile allodynia at 100 mg/kg, ip after 30 mins (reference value: 7.7 +/- 0.7%); format: functional; settings: route intraperitoneal
Rattus norvegicus [9] = assay: Antinociceptive activity in Wistar rat chronic constriction injury model assessed as reversal of tactile allodynia at 100 mg/kg, ip after 120 mins (reference value: 4.1 +/- 2.1%); format: functional; settings: route intraperitoneal
Rattus norvegicus [10] = assay: Antinociceptive activity in Wistar rat chronic constriction injury model assessed as reversal of tactile allodynia at 100 mg/kg, ip after 30 mins (reference value: 3.4 +/- 0.8%); format: functional; settings: route intraperitoneal
Rattus norvegicus [11] = assay: Antinociceptive activity in Wistar rat partial sciatic nerve ligation model assessed as reversal of spontaneous pain response at 100 mg/kg, ip after 120 mins (reference value: 1.2 +/- 0.1%); format: functional; settings: route intraperitoneal
Rattus norvegicus [12] = assay: Antinociceptive activity in Wistar rat partial sciatic nerve ligation model assessed as reversal of cold allodynia at 100 mg/kg, ip after 30 mins (reference value: 4.1 +/- 1.0%); format: functional; settings: route intraperitoneal
Mus musculus [13] = assay: Antinociceptive activity in Swiss albino mouse assessed as inhibition of formalin-induced flinching at 100 mg/kg administered 30 mins prior to test measured up to 5 mins relative to control; format: functional
Rattus norvegicus [14] = assay: Antinociceptive activity in Wistar rat chronic constriction injury model assessed as reversal of tactile allodynia at 100 mg/kg, ip after 60 mins (reference value: 1.3 +/- 0.3%); format: functional; settings: route intraperitoneal
Rattus norvegicus [15] = assay: Antinociceptive activity in Wistar rat chronic constriction injury model assessed as reversal of spontaneous pain response at 100 mg/kg, ip after 30 mins (reference value: 8.9 +/- 4.6%); format: functional; settings: route intraperitoneal
Rattus norvegicus [16] = assay: Antinociceptive activity in Wistar rat partial sciatic nerve ligation model assessed as reversal of mechanical allodynia at 100 mg/kg, ip after 120 mins (reference value: 2.9 +/- 0.3%); format: functional; settings: route intraperitoneal
Rattus norvegicus [17] = assay: Antinociceptive activity in Wistar rat partial sciatic nerve ligation model assessed as reversal of cold allodynia at 100 mg/kg, ip after 60 mins (reference value: 2.5 +/- 0.3%); format: functional; settings: route intraperitoneal
Rattus norvegicus [18] = assay: Antinociceptive activity in Wistar rat chronic constriction injury model assessed as reversal of cold allodynia at 100 mg/kg, ip after 120 mins (reference value: 5.4 +/- 1.9%); format: functional; settings: route intraperitoneal
Rattus norvegicus [19] = assay: Antinociceptive activity in Wistar rat partial sciatic nerve ligation model assessed as reversal of tactile allodynia at 100 mg/kg, ip after 60 mins (reference value: 12.5 +/- 1.2%); format: functional; settings: route intraperitoneal
Rattus norvegicus [20] = assay: Antinociceptive activity in Wistar rat chronic constriction injury model assessed as reversal of cold allodynia at 100 mg/kg, ip after 30 mins (reference value: 0.6 +/- 2.7%); format: functional; settings: route intraperitoneal
Rattus norvegicus [21] = assay: Antinociceptive activity in Wistar rat chronic constriction injury model assessed as reversal of mechanical allodynia at 100 mg/kg, ip after 30 mins (reference value: 4.7 +/- 2.1%); format: functional; settings: route intraperitoneal
Rattus norvegicus [22] = assay: Antinociceptive activity in Wistar rat partial sciatic nerve ligation model assessed as reversal of mechanical allodynia at 100 mg/kg, ip after 30 mins (reference value: 2.9 +/- 0.3%); format: functional; settings: route intraperitoneal
Mus musculus [23] = species on record: Mus musculus; assay: Neurotoxicity in Swiss albino mouse assessed as minimal motor impairment after 0.5 hrs by rotarod test; format: toxicity, organism-based; settings: in vivo; in short: as §1
Mus musculus [24] = assay: Antinociceptive activity in Swiss albino mouse assessed as inhibition of acetic acid-induced writhing at 100 mg/kg administered 30 mins prior to acetic acid-challenge measured for 30 mins relative to control; format: functional
In short: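 Swiss albino mice (20–25 g, either sex); writhing induced by i.p. 0.1 mL of 2.0% v/v acetic acid given half an hour after test compound dosing.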

Rattus norvegicus [25] = assay: Antinociceptive activity in Wistar rat partial sciatic nerve ligation model assessed as reversal of spontaneous pain response at 100 mg/kg, ip after 30 mins (reference value: 3.2 +/- 0.3%); format: functional; settings: route intraperitoneal
Rattus norvegicus [26] = assay: Antinociceptive activity in Wistar rat partial sciatic nerve ligation model assessed as reversal of mechanical allodynia at 100 mg/kg, ip after 60 mins (reference value: 2.8 +/- 0.3%); format: functional; settings: route intraperitoneal
Rattus norvegicus [27] = assay: Antinociceptive activity in Wistar rat chronic constriction injury model assessed as reversal of spontaneous pain response at 100 mg/kg, ip after 60 mins (reference value: 4.6 +/- 0.6%); format: functional; settings: route intraperitoneal
Mus musculus [28] = assay: Antinociceptive activity in Swiss albino mouse assessed as inhibition of formalin-induced flinching at 100 mg/kg administered 30 mins prior to test measured for 10 to 30 mins relative to control; format: functional
Rattus norvegicus [29] = assay: Antinociceptive activity in Wistar rat chronic constriction injury model assessed as reversal of cold allodynia at 100 mg/kg, ip after 60 mins (reference value: 6.3 +/- 1.9%); format: functional; settings: route intraperitoneal
Mus musculus [30] = assay: Neurotoxicity in Swiss albino mouse assessed as minimal motor impairment at 300 mg/kg after 0.5 hrs by rotarod test; format: toxicity, organism-based; design: dose 300 mg/kg; settings: in vivo
In short: (§2)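 Swiss albino mice of either sex, 20-25 g, dosed at 30, 100 and 300 mg/kg, three per group. Minimal motor impairment scored by rotarod at 0.5 and 4.0 h after dosing. Reported value is the lowest dose giving impairment in half or more of the mice.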

Mus musculus [31] = assay: Neurotoxicity in Swiss albino mouse assessed as minimal motor impairment at 300 mg/kg after 4 hrs by rotarod test; format: toxicity, organism-based; design: dose 300 mg/kg; settings: in vivo; in short: as §2

SMILES | Activity (Rattus norvegicus [1]) [%] | Activity (Rattus norvegicus [2]) [%] | Activity (Rattus norvegicus [4]) [%] | Activity (Rattus norvegicus [5]) [%] | Activity (Rattus norvegicus [6]) [%] | Activity (Rattus norvegicus [7]) [%] | Activity (Rattus norvegicus [8]) [%] | Activity (Rattus norvegicus [9]) [%] | Activity (Rattus norvegicus [10]) [%] | Activity (Rattus norvegicus [11]) [%] | Activity (Rattus norvegicus [12]) [%] | inhibition in vivo at 100 mg/kg (Mus musculus [13]) [%] | Activity (Rattus norvegicus [14]) [%] | Activity (Rattus norvegicus [15]) [%] | Activity (Rattus norvegicus [16]) [%] | Activity (Rattus norvegicus [17]) [%] | Activity (Rattus norvegicus [18]) [%] | Activity (Rattus norvegicus [19]) [%] | Activity (Rattus norvegicus [20]) [%] | Activity (Rattus norvegicus [21]) [%] | further results
CCN1CCc2c(c(C(C)(C)C)nn2C(=O)Nc2ccc(F)cc2F)C1 | 65 | 38.3 | 91.6 | 72.9 | 11.2 | 40 | 66.7 | 51.7 | 61.2 | 56.9 | 64.3 | 4.4 | 58.3 | 81.6 | 43.9 | 64.4 | 40 | 51.7 | 64.3 | 70.8 | MLD (Mus musculus [3]): 100 mg/kg; Activity (Rattus norvegicus [22]): 60%; MLD (Mus musculus [23]): 100 mg/kg; inhibition in vivo at 100 mg/kg (Mus musculus [24]): 71.9%; Activity (Rattus norvegicus [25]): 89.3%; Activity (Rattus norvegicus [26]): 60.2%; Activity (Rattus norvegicus [27]): 85.9%; inhibition in vivo at 100 mg/kg (Mus musculus [28]): 73.4%; Activity (Rattus norvegicus [29]): 64.4%
CCN1CCc2c(c(C)nn2C(=O)Nc2cc(C)ccc2C)C1 | 11.1 | 3.5 | 27.7 | 20.7 | 16.8 | 12 | 27.6 | 2.2 | 17.3 | 4.8 | 17.1 | 2.6 | 9.9 | 23.6 | 14.6 | 14.8 | 14.1 | 16 | 18.4 | 3.8 | MLD (Mus musculus [3]): 300 mg/kg; Activity (Rattus norvegicus [22]): 39.6%; MLD (Mus musculus [23]): 300 mg/kg; inhibition in vivo at 100 mg/kg (Mus musculus [24]): 62.2%; Activity (Rattus norvegicus [25]): 7.5%; Activity (Rattus norvegicus [26]): 20.8%; Activity (Rattus norvegicus [27]): 33.3%; inhibition in vivo at 100 mg/kg (Mus musculus [28]): 55.8%; Activity (Rattus norvegicus [29]): 18.7%
CCN1CCc2c(c(C)nn2C(=O)Nc2c(C)cccc2C)C1 | 66.1 | 38.3 | 53.7 | 73.2 | 26.1 | 37.2 | 18.4 | 65.1 | 55 | 58.4 | 61.3 | 12.2 | 58 | 77.3 | 44.4 | 41.6 | 13.4 | 46.4 | 63.4 | 67 | Activity (Mus musculus [30]): Non-toxic; Activity (Mus musculus [31]): Non-toxic; Activity (Rattus norvegicus [22]): 57.8%; inhibition in vivo at 100 mg/kg (Mus musculus [24]): 60.5%; Activity (Rattus norvegicus [25]): 70.3%; Activity (Rattus norvegicus [26]): 69.4%; Activity (Rattus norvegicus [27]): 68.3%; inhibition in vivo at 100 mg/kg (Mus musculus [28]): 78.9%; Activity (Rattus norvegicus [29]): 52.6%
CCN1CCc2c(c(C(C)(C)C)nn2C(=O)Nc2cccc(C(F)(F)F)c2)C1 | 42.2 | 13 | 75.2 | 12.2 | 12.1 | 15 | 24.7 | 9.9 | 6.7 | 19.8 | 52.7 | 2.6 | 13.7 | 89.5 | 45.8 | 19.1 | 9.3 | 13 | 55.6 | 3.6 | Activity (Mus musculus [30]): Non-toxic; Activity (Mus musculus [31]): Non-toxic; Activity (Rattus norvegicus [22]): 52.8%; inhibition in vivo at 100 mg/kg (Mus musculus [24]): 61.4%; Activity (Rattus norvegicus [25]): 87.3%; Activity (Rattus norvegicus [26]): 59.5%; Activity (Rattus norvegicus [27]): 65.6%; inhibition in vivo at 100 mg/kg (Mus musculus [28]): 55.1%; Activity (Rattus norvegicus [29]): 35%
CCN1CCc2c(c(C(C)(C)C)nn2C(=O)Nc2cc(C)ccc2C)C1 | 14.4 | 4.5 | 12.4 | 18.2 | 9.1 | 9.5 | 36.4 | 44.7 | 4.5 | 13.6 | 12 | 0 | 9.7 | 21.1 | 14.3 | 12.7 | 40.5 | 16.7 | 17.9 | 18.2 | Activity (Mus musculus [30]): Non-toxic; Activity (Mus musculus [31]): Non-toxic; Activity (Rattus norvegicus [22]): 14.3%; inhibition in vivo at 100 mg/kg (Mus musculus [24]): 63.1%; Activity (Rattus norvegicus [25]): 4.9%; Activity (Rattus norvegicus [26]): 7.1%; Activity (Rattus norvegicus [27]): 19.8%; inhibition in vivo at 100 mg/kg (Mus musculus [28]): 15.7%; Activity (Rattus norvegicus [29]): 10.1%
CCN1CCc2c(c(C)nn2C(=O)Nc2cc(C)ccc2F)C1 | 26.6 | 3.5 | 51.8 | 42.9 | 14.3 | 7.9 | 20.2 | 13.7 | 6.6 | 17.3 | 13 | 5.2 | 9.9 | 15 | 18.2 | 16 | 2.8 | 15.1 | 15 | 35.7 | Activity (Mus musculus [30]): Non-toxic; Activity (Mus musculus [31]): Non-toxic; Activity (Rattus norvegicus [22]): 44.8%; inhibition in vivo at 100 mg/kg (Mus musculus [24]): 10.5%; Activity (Rattus norvegicus [25]): 57.6%; Activity (Rattus norvegicus [26]): 40.2%; Activity (Rattus norvegicus [27]): 11%; inhibition in vivo at 100 mg/kg (Mus musculus [28]): 15%; Activity (Rattus norvegicus [29]): 21.2%
